ChEMBL document CHEMBL1926583, “Synthesis and inhibitory activity of thymidine analogues targeting Mycobacterium tuberculosis thymidine monophosphate kinase” (Bioorg Med Chem, 2011)
Converted amounts (≈) assume the structure as drawn. The source made the active and inactive calls. The rule behind the calls is not given here.

Legend:
[1] = biological target: T1, Thymidylate kinase (Homo sapiens) (UniProt P23919); experiment: Competitive inhibition of human TMPK at 1 mM by Lineweaver-Burk analysis
T1 sequence (whole entry): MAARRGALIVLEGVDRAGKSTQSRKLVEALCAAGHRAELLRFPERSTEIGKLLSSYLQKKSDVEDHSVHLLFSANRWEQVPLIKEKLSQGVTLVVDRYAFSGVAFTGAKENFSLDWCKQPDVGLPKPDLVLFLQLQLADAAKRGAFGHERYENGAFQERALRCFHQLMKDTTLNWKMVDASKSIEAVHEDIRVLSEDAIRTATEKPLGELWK
In short: (§1)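 Coupled spectrophotometric assay at 334 nm (NADH oxidation via pyruvate kinase/lactate dehydrogenase/NDP kinase). Buffer 50 mM Tris-HCl pH 7.4, 50 mM KCl, 2 mM MgCl2, 0.2 mM NADH, 1 mM phosphoenolpyruvate. ATP 0.5 mM and dTMP 0.05 mM held fixed; analogue 0.003–1.5 mM.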

Thymidylate kinase [2] = biological target: T2, Thymidylate kinase (Mycobacterium tuberculosis, UniProt P9WKE1); experiment: Competitive inhibition of Mycobacterium tuberculosis TMPK by Lineweaver-Burk analysis; in short: as §1
T2 sequence (P9WKE1 whole entry): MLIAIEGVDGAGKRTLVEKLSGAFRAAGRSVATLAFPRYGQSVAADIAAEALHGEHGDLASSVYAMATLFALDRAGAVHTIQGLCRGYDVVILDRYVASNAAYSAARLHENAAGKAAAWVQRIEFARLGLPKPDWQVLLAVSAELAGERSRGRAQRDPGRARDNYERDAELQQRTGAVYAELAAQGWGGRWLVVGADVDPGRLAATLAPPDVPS

[3] = Selectivity index, ratio of Ki for human TMPK to Ki for Mycobacterium tuberculosis TMPK
[4] = biological target: T1, Thymidylate kinase (Homo sapiens); experiment: Competitive inhibition of human TMPK at 0.05 mM by Lineweaver-Burk analysis; in short: as §1
[5] = system: Mycobacterium bovis BCG str. Pasteur 1173P2; experiment: Antimycobacterial activity against Mycobacterium bovis BCG 1173P2 at 25 ug/mL after 8 days by resazurin reduction assay; assay type: functional
In short: (§2)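 M. bovis BCG 1173P2 grown in 7H9 Middlebrook broth with 0.2% glycerol and 0.5% Tween-80. Compounds tested as serial 2-fold dilutions, with bacteria at 10^5 per mL. Incubated at 37 °C in humidified normal air for 8 days. Resazurin 0.01% (wt/vol) then added, followed by overnight incubation at 37 °C. Growth read as the OD difference 570 minus 630 nm (blue-to-pink change).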

[6] = Antimycobacterial activity against Mycobacterium bovis BCG 1173P2 after 8 days by resazurin reduction assay; assay type: functional, Mycobacterium bovis BCG str. Pasteur 1173P2; settings: Mycobacterium tuberculosis variant bovis BCG, 192 h; in short: as §2
Thymidylate kinase [7] = biological target: T3, Thymidylate kinase (Homo sapiens, UniProt P23919); experiment: Competitive inhibition of human TMPK by Lineweaver-Burk analysis; in short: as §1
T3 sequence (P23919 whole entry): T1 sequence (whole entry)

[8] = biological target: T4, Thymidylate kinase (Mycobacterium tuberculosis) (UniProt P9WKE1); experiment: Competitive inhibition of Mycobacterium tuberculosis TMPK at 0.05 mM by Lineweaver-Burk analysis; in short: as §1
T4 sequence (whole entry): T2 sequence (P9WKE1 whole entry)

Structure (SMILES) | Ki (Thymidylate kinase [2]) | further results
Cc1cn([C@H]2C[C@H](n3nnnc3NCc3ccccc3)[C@@H](CO)O2)c(=O)[nH]c1=O | 2.3 µM | inhibition [1]: inactive; Ratio Ki [3]: > 100
Cc1cn([C@H]2C[C@H](n3cc(-c4ccccc4)nn3)[C@@H](CO)O2)c(=O)[nH]c1=O | 4.2 µM | 
Cc1cn([C@H]2C[C@H](n3cc(-c4ccc(Cl)cc4)nn3)[C@@H](CO)O2)c(=O)[nH]c1=S | 15 µM | 
Cc1cn([C@H]2C[C@H](n3cc(-c4ccc(Cl)cc4)nn3)[C@@H](CO)O2)c(=O)[nH]c1=O | 2.1 µM | 
Cc1cn([C@@H]2C[C@H](O)[C@@H](CNC(=S)Nc3ccc(Cl)c(C(F)(F)F)c3)O2)c(=O)[nH]c1=S | 0.17 µM | inhibition [4]: inactive; inhibition [5]: 100%; MIC99 [6]: 25 µg/mL (≈ 50.5 µM); Ratio Ki [3]: > 100
Cc1cn([C@@H]2C[C@H](N=[N+]=[N-])[C@@H](CO)O2)c(=O)[nH]c1=O | 6 µM | 
Cc1cn([C@@H]2C[C@H](n3cc(-c4ccc(Cl)cc4)nn3)[C@@H](CO)O2)c(=O)[nH]c1=O | 35 µM | 
Cc1cn([C@H]2C[C@H](O)[C@@H](CNc3nnnn3-c3ccc(Cl)c(C(F)(F)F)c3)O2)c(=O)[nH]c1=O | 73 µM | 
Cc1cn([C@H]2C[C@H](O)[C@@H](Cn3cc(-c4ccc(Cl)cc4)nn3)O2)c(=O)[nH]c1=O | 201 µM | 
Cc1cn([C@H]2C[C@H](O)[C@@H](CNC(=S)Nc3ccc(Cl)c(C(F)(F)F)c3)O2)c(=O)[nH]c1=O | 14.5 µM | 
Cc1cn([C@H]2C[C@H](NC(=O)Nc3ccc(Cl)c(C(F)(F)F)c3)[C@@H](CO)O2)c(=O)[nH]c1=O | 2.8 µM | Ki (Thymidylate kinase [7]): 95 µM; Ratio Ki [3]: 34
Cc1cn([C@H]2C[C@H](NC(=S)Nc3ccc(Cl)c(C(F)(F)F)c3)[C@@H](CO)O2)c(=O)[nH]c1=O | 9.9 µM | 
Cc1cn([C@@H]2C[C@H](O)[C@@H](CNC(=S)Nc3ccccc3)O2)c(=O)[nH]c1=S |  | inhibition [8]: inactive; MIC99 [6]: > 100 µg/mL
Cc1cn([C@H]2C[C@H](Nc3nnnn3-c3ccc(Cl)c(C(F)(F)F)c3)[C@@H](CO)O2)c(=O)[nH]c1=O | 45 µM | 
Cc1cn([C@@H]2C[C@H](O)[C@@H](Cn3cc(-c4ccc(Cl)cc4)nn3)O2)c(=O)[nH]c1=O | 9 µM | 
Cc1cn([C@H]2C[C@H](n3cc(Cc4ccccc4)nn3)[C@@H](CO)O2)c(=O)[nH]c1=O | 2.7 µM | inhibition [1]: inactive; Ratio Ki [3]: > 100
Cc1cn([C@H]2C[C@H](N=[N+]=[N-])[C@@H](CO)O2)c(=O)[nH]c1=S | ≥ 100 µM | 
